Source: ChEMBL document CHEMBL1817604, “Synthesis and biological evaluation of 1-(4'-Indolyl and 6'-Quinolinyl) indoles as a new class of potent anticancer agents” (Eur J Med Chem, 2011)

What was measured:
[1] = Inhibition of tubulin polymerization
How it was run: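 Bovine brain MAP-rich tubulin, 4 mg/mL in 100 mM PIPES (pH 6.9), 2 mM MgCl₂, 1 mM GTP, […] per well, with test compound or 2% (v/v) DMSO control. Turbidity read at 350 nm, 37 °C, every 30 s for 30 min.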

MKN-45 = assay: Antiproliferative activity against human MKN45 cells after 72 hrs by methylene blue assay; format: functional, cell-based; details: MKN-45, 72 h
How it was run: (§1)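 Lines kept in RPMI-1640 with 5% fetal bovine serum. Log-phase cells seeded at 5000 cells/mL/well in 24-well plates, then exposed to compound.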

KB = assay: Antiproliferative activity against human KB cells after 72 hrs by methylene blue assay; format: functional, cell-based; how it was run: as §1
HT-29 = assay: Antiproliferative activity against human HT-29 cells after 72 hrs by methylene blue assay; format: functional, cell-based; details: HT-29, 72 h; how it was run: as §1
[2] = Antiproliferative activity against human KB-VIN10 cells over-expressing P-gp 170/MDR1 after 72 hrs by methylene blue assay; format: functional, cell-based; details: KB-VIN10, 72 h
How it was run: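 KB-VIN10 is a P-gp 170/MDR1-overexpressing subline derived from KB by continuous exposure to rising vincristine. It is maintained in growth medium with 10 nM vincristine. Log-phase cells seeded at 5000 cells/mL/well in 24-well plates before compound exposure.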

NCI-H460 = assay: Antiproliferative activity against human H460 cells after 72 hrs by methylene blue assay; format: functional, cell-based; details: NCI-H460, 72 h
How it was run: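 Log-phase cells seeded at 5000 cells/mL/well in 24-well plates, then exposed to compound.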

Bos taurus = species on record: Bos taurus; assay: Displacement of [3H]colchicine from biotin-labeled bovine brain tubulin at 5 uM after 2 hrs by liquid scintillation counter
[3] = Inhibition of bovine brain tubulin polymerization after 30 mins by turbidimetry analysis

SMILES	IC50 (MKN-45)	IC50 (KB)	IC50 (HT-29)	IC50 (NCI-H460)	Activity (Bos taurus)	IC50 [3]	IC50 [1]	IC50 [2]
COc1ccc2ccc3cc(OC)c(OC)c(OC)c3c2c1	–	–	–	–	–	–	> 40000 nM	–
COc1ccc(-n2ccc3c(OC)c(OC)c(OC)cc32)cc1N	1540 nM	3250 nM	4150 nM	2390 nM	–	–	–	1380 nM
COc1cc2c(ccn2-c2ccc(N(C)C)cc2)c(OC)c1OC	105 nM	148 nM	148 nM	172 nM	–	–	–	63 nM
COc1ccc(/C=C\c2cc(OC)c(OC)c(OC)c2)cc1O [COMBRETASTATIN A4]	4.8 nM	2 nM	94 nM	2.3 nM	97%	–	–	0.7 nM
COc1cc2c(ccn2-c2ccc3occc3c2)c(OC)c1OC	322 nM	537 nM	646 nM	690 nM	–	–	–	265 nM
COc1ccc(-n2ccc3c(OC)c(OC)c(OC)cc32)cc1O	5900 nM	131 nM	6400 nM	737 nM	–	–	–	68 nM
COc1ccc2nc(-n3ccc4c(OC)c(OC)c(OC)cc43)ccc2c1	11500 nM	7370 nM	3650 nM	6170 nM	–	–	–	9110 nM
COc1cc2c(ccn2-c2ccnc3ccccc23)c(OC)c1OC	197 nM	216 nM	329 nM	318 nM	–	–	–	130 nM
COc1cc2c(ccn2-c2cccc3ncccc23)c(OC)c1OC	682 nM	900 nM	921 nM	955 nM	–	–	–	535 nM
COc1cc2c(ccn2-c2ccc3ncncc3c2)c(OC)c1OC	4310 nM	7950 nM	8140 nM	7520 nM	–	–	–	3450 nM
COc1ccc(-n2ccc3c(OC)c(OC)c(OC)cc32)cc1	145 nM	186 nM	179 nM	198 nM	–	–	–	135 nM
COc1cc2c(c(OC)c1OC)-c1ccc(OC)c(=O)cc1[C@@H](NC(C)=O)CC2 [COLCHICINE]	12 nM	10 nM	15 nM	–	–	–	–	121 nM

Further compounds by falling IC50 (MKN-45), results first:

IC50 (MKN-45)	IC50 (KB)	IC50 (HT-29)	IC50 (NCI-H460)	Activity (Bos taurus)	IC50 [3]	SMILES	IC50 [1]	IC50 [2]
59 nM	85 nM	81 nM	81 nM	–	–	COc1ccc2c(-n3ccc4c(OC)c(OC)c(OC)cc43)cn(C)c2c1	–	40 nM
49 nM	102 nM	101 nM	96 nM	44%	4700 nM	COc1ccc(-n2ccc3c(OC)c(OC)c(OC)cc32)c(N)c1	–	50 nM
40 nM	73 nM	74 nM	76 nM	65%	2700 nM	COc1cc2c(ccn2-c2ccc3c(ccn3C)c2)c(OC)c1OC	–	53 nM
40 nM	32 nM	44 nM	49 nM	83%	1700 nM	COc1cc2c(ccn2-c2cccc3c2ccn3C)c(OC)c1OC	–	25 nM
24 nM	18 nM	34 nM	31 nM	72%	2700 nM	COc1cc2c(ccn2-c2ccc3ncccc3c2)c(OC)c1OC	–	11 nM
